Test results: ChEMBL document CHEMBL4808166, “Exploring the Chemistry of Alkaloids from Malaysian Mitragyna speciosa (Kratom) and the Role of Oxindoles on Human Opioid Receptors” (J Nat Prod, 2021)
Activity calls are given as the source filed them.

Columns and labels:
[1] = target: Delta-type opioid receptor (Homo sapiens) (UniProt P41143); test: Displacement of [3H]DADLE from human recombinant delta opioid receptor expressed in Chem-1 (RBL) cells at 100 nM incubated for 60 mins by radiometric scintillation analysis; assay type: cell-based
Outline: (§1)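 δ receptor: membranes of human recombinant Chem-1 (RBL) cells with [3H]DADLE 0.5 nM. Nonspecific binding defined with 10 μM naltrexone. Incubated 60 min at room temperature. Test concentrations 0.1 and 10 μM. Bound ligand collected by rapid vacuum filtration on glass fiber filters, followed by ice-cold buffer rinses. Read-out is percent displacement.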

[2] = target: Delta-type opioid receptor (Homo sapiens) (UniProt P41143); test: Displacement of [3H]DADLE from human recombinant delta opioid receptor expressed in Chem-1 (RBL) cells at 10000 nM incubated for 60 mins by radiometric scintillation analysis; assay type: cell-based; outline: as §1
[3] = target: Kappa-type opioid receptor (Homo sapiens) (UniProt P41145); test: Displacement of [3H]U69593 from human recombinant kappa opioid receptor expressed in Chem-1 (RBL) cells at 100 nM incubated for 60 mins by radiometric scintillation analysis; assay type: cell-based
Outline: (§2)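 κ receptor: human recombinant RBL cell membranes with [3H]U69,593 0.5 nM. Nonspecific binding defined with 10 μM naloxone. Incubated 60 min at room temperature. Screened at 0.1 and 10 μM. Bound fraction separated by vacuum filtration on glass fiber filters with ice-cold buffer washes. Read-out is percent displacement.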

[4] = target: Kappa-type opioid receptor (Homo sapiens) (UniProt P41145); test: Displacement of [3H]U69593 from human recombinant kappa opioid receptor expressed in Chem-1 (RBL) cells at 10000 nM incubated for 60 mins by radiometric scintillation analysis; assay type: cell-based; outline: as §2
Mu-type opioid receptor [5] = target: T1, Mu-type opioid receptor (Homo sapiens, UniProt P35372); test: Displacement of [3H]DAMGO from human recombinant mu opioid receptor expressed in HEK293 cells at 100 nM incubated for 120 mins by radiometric scintillation analysis; assay type: cell-based
Outline: (§3)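 Nonspecific binding defined with 10 μM naloxone. Incubation 120 min at room temperature. Compounds at 0.1 and 10 μM. Rapid vacuum filtration through presoaked glass fiber filters, rinsed with ice-cold buffer. Read-out is percent displacement.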

Mu-type opioid receptor [6] = target: T1, Mu-type opioid receptor; test: Displacement of [3H]DAMGO from human recombinant mu opioid receptor expressed in HEK293 cells at 10000 nM incubated for 120 mins by radiometric scintillation analysis; assay type: cell-based; outline: as §3
Mu-type opioid receptor [7] = target: T1, Mu-type opioid receptor; test: biochemical; assay type: cell-based, HEK293
Rattus norvegicus [8] = test: Antinociceptive activity in iv dosed Sprague-Dawley rat assessed as hot plate latency compound administered as cumulative dose at 5 mins intervals in presence of naltrexone by Hot-plate test; assay type: functional, organism-based
Outline: (§4)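 Adult female and male Sprague-Dawley rats (10 weeks, n = 6, three per sex) with right external jugular vein catheter. Vehicle 5% Tween 80 + 5% propylene glycol in sterile water, 1.0 mL/kg i.v. After baseline, vehicle then ascending cumulative doses every 5 min, then naltrexone 0.1 mg/kg i.v. Plate at 52 °C, 60 s cutoff. Latency converted to %MPE; ED50 (95% CI) by linear regression.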

Rattus norvegicus [9] = test: Antinociceptive activity in iv dosed Sprague-Dawley rat assessed as hot plate latency compound administered as cumulative dose at 5 mins intervals by Hot-plate test; assay type: functional
Outline: as §4, with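 “cutoff.” for “cutoff. Latency converted to %MPE; ED50 (95% CI) by linear regression.”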

Kappa-type opioid receptor (Homo sapiens), sequence (P41145 whole entry): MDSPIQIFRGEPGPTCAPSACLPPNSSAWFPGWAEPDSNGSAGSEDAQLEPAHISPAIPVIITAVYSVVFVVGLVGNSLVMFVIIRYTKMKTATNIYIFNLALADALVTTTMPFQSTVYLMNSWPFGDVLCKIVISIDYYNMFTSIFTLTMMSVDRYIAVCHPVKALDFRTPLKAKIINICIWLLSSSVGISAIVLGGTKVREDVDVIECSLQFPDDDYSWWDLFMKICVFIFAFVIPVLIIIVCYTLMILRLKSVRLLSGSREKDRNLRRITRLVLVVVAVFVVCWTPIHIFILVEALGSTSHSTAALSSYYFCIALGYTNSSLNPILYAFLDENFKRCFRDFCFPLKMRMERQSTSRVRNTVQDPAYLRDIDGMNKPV
Delta-type opioid receptor (Homo sapiens), sequence (P41143 whole entry): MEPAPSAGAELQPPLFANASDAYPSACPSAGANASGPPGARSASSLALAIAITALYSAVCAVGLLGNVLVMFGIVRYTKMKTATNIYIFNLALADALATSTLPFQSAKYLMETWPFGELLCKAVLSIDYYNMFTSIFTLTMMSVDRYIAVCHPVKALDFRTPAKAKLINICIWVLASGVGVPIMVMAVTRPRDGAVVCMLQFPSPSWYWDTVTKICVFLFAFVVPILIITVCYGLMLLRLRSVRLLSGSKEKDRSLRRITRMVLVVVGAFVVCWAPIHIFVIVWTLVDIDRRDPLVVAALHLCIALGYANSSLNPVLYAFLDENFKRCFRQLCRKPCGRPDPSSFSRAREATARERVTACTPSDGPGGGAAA
T1 sequence (P35372 whole entry): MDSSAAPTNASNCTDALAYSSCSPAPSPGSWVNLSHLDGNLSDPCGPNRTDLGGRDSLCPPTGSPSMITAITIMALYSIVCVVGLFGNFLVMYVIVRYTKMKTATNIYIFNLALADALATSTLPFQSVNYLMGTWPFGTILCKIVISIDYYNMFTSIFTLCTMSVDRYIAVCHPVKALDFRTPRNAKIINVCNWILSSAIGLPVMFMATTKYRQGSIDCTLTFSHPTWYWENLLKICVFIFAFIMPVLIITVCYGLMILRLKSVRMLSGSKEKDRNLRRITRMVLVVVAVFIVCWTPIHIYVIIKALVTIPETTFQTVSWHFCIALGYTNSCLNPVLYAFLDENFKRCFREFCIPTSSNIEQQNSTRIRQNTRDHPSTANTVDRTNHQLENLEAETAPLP

SMILES	Activity [1]	Activity [2]	Activity [3]	Activity [4]	Activity (Mu-type opioid receptor [5])	Activity (Mu-type opioid receptor [6])	Ki (Mu-type opioid receptor [7])	Activity (Rattus norvegicus [8])	ED50 (Rattus norvegicus [9])
CC[C@@H]1C[N+]2([O-])CCc3c([nH]c4cccc(OC)c34)[C@H]2C[C@@H]1/C(=C\OC)C(=O)OC (stereo partly drawn)	5.1%	53.5%	6.6%	80.9%	10.5%	84.6%	553 nM	–	–
C=C[C@H]1CN2CCc3c([nH]c4cccc(OC)c34)[C@@H]2C[C@@H]1/C(=C\OC)C(=O)OC	–	–	–	–	–	–	410 nM	–	–
O=C1CC[C@@]2(O)[C@H]3Cc4ccc(O)c5c4[C@@]2(CCN3CC2CC2)[C@H]1O5	–	–	–	–	–	–	–	inactive	–
CC[C@@H]1CN2CC[C@@]3(C(=O)Nc4ccccc43)[C@@H]2C[C@@H]1/C(=C\OC)C(=O)OC [CORYNOXINE]	-3.9%	73.8%	3.8%	75.3%	80.1%	97.8%	16.4 nM	–	6.75 mg/kg
CC[C@@H]1CN2CC[C@@]3(C(=O)Nc4cccc(O)c43)[C@H]2C[C@@H]1/C(=C\OC)C(=O)OC	0%	27.1%	0.1%	37.3%	13.1%	83.3%	789 nM	–	–
CC[C@@H]1CN2CC[C@]3(C(=O)Nc4cccc(OC)c43)[C@@H]2C[C@@H]1/C(=C\OC)C(=O)OC	10.4%	87.1%	5%	23%	7.3%	66.5%	1720 nM	–	–
CC[C@@H]1CN2CC[C@]3(C(=O)Nc4ccccc43)[C@@H]2C[C@@H]1/C(=C\OC)C(=O)OC [CORYNOXINE B]	-4.4%	65.5%	4.5%	51.8%	45.4%	94.4%	110 nM	–	–
